Activity calls are given as the source filed them. The rule behind the calls is not given here.
Experiments:
[1] = Cytotoxicity in human HepG2.2.15 cells assessed as reduction in cell viability incubated for 8 days by MTT assay; type: cell-based, HepG2 2.2.15
Procedure, shortened: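 This was run in the same 8-day HepG2.2.15 cultures. After the medium was removed, MTT was added (final 2.5 mg/mL) for 1 h at 37 °C. Cells were lysed in 10% SDS/50% DMF, pH 7.2, and OD was read at 570 nm to give % cell death. CC50 was averaged with SD from at least two independent determinations.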

Hepatitis B virus [2] = experiment: Antiviral activity against HBV infected in human HepG2.2.15 cells assessed as reduction in cytoplasmic HBV-DNA replication at cytotoxic CC50 level incubated for 8 days by real-time PCR analysis; type: functional, organism-based; conditions: HepG2 2.2.15
Hepatitis B virus [3] = experiment: Antiviral activity against HBV infected in human HepG2.2.15 cells assessed as reduction in cytoplasmic HBV-DNA replication incubated for 8 days by real-time PCR analysis; type: functional, organism-based
Hepatitis B virus [4] = experiment: Antiviral activity against HBV infected in human HepG2.2.15 cells assessed as reduction in capsid associated DNAs at 0.1 uM by agarose gel electrophoresis method; type: functional, organism-based; conditions: HepG2 2.2.15
Procedure, shortened: (§1)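 HepG2.2.15 cells treated at indicated concentrations for 8 days. Intracellular capsids resolved on 1.8% native agarose gel; capsid mobility compared with untreated cells, and capsid-associated HBV DNA detected in situ.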

Hepatitis B virus [5] = experiment: Antiviral activity against HBV infected in human HepG2.2.15 cells assessed as reduction in capsid formation; type: functional, organism-based; conditions: HepG2 2.2.15
mouse (Mus musculus) [6] = experiment: Tmax in mouse at 2 mg/kg, iv dosed as single administration; conditions: in vivo
mouse (Mus musculus) [7] = experiment: AUC (0 to infinity) in mouse at 2 mg/kg, iv dosed as single administration; conditions: in vivo
mouse (Mus musculus) [8] = experiment: AUC (0 to infinity) in mouse at 20 mg/kg, po dosed as single administration; conditions: in vivo
mouse (Mus musculus) [9] = experiment: Observed volume of distribution at steady state in mouse at 2 mg/kg, iv dosed as single administration; conditions: in vivo, read-out: Vdss
Hepatitis B virus [10] = experiment: Antiviral activity against HBV infected in human HepG2.2.15 cells assessed as reduction in relaxed circular form of viral DNA at 0.06 to 1 uM incubated for 8 days by Southern blotting analysis; type: functional, organism-based; conditions: HepG2 2.2.15
Procedure, shortened: (§2)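 HepG2.2.15 cells grown in 12-well plates were treated at the indicated concentrations for 8 days. HBV DNA was extracted from intracellular capsids and detected by Southern blot hybridization with a DIG-labeled HBV genomic fragment probe. Relaxed circular (rc) and single-stranded (ss) replication intermediates were read from the blot.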

Hepatitis B virus [11] = experiment: Antiviral activity against HBV infected in human HepG2.2.15 cells assessed as reduction in single-stranded form of viral DNA at 0.06 to 1 uM incubated for 8 days by Southern blotting analysis; type: functional, organism-based; conditions: HepG2 2.2.15; procedure, shortened: as §2
mouse (Mus musculus) [12] = experiment: Half life in mouse at 2 mg/kg, iv dosed as single administration; conditions: in vivo
mouse (Mus musculus) [13] = experiment: Observed clearance in mouse at 2 mg/kg, iv dosed as single administration; conditions: in vivo
Hepatitis B virus [14] = experiment: Antiviral activity against HBV infected in human HepG2.2.15 cells assessed as reduction in capsid associated DNAs at 1 uM by agarose gel electrophoresis method; type: functional, organism-based; conditions: HepG2 2.2.15; procedure, shortened: as §1
Hepatitis B virus [15] = experiment: Antiviral activity against HBV infected in human HepG2.2.15 cells assessed as reduction in capsid associated DNAs at 5 uM by agarose gel electrophoresis method; type: functional, organism-based; conditions: HepG2 2.2.15; procedure, shortened: as §1
[16] = Drug level in CD1 mouse liver at 20 mg/kg, po dosed as single administration measured after 1 to 8 hrs; type: ADME, organism-based; conditions: in vivo
Procedure, shortened: (§3)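 ICR (CD-1) mice were dosed orally at 20 mg/kg. At set times (1, 3, 8 and 24 h), blood was taken from the heart and portal vein under isoflurane anesthesia and spun to plasma. Livers were removed after portal vein perfusion, rinsed in saline, weighed and homogenized in saline (5 mL/g). Samples were analysed by UPLC–MS/MS in positive electrospray mode.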

[17] = Drug level in CD1 mouse liver at 20 mg/kg, po dosed as single administration measured after 24 hrs; type: ADME, organism-based; conditions: in vivo; procedure, shortened: as §3
[18] = Drug level in CD1 mouse liver at 20 mg/kg, po dosed as single administration measured after 8 hrs; type: ADME, organism-based; conditions: read-out: Drug uptake; procedure, shortened: as §3
[19] = Ratio of drug level in liver to plasma of CD1 mouse at 20 mg/kg, po dosed as single administration measured after 8 hrs; type: ADME, organism-based; procedure, shortened: as §3
Hepatitis B virus [20] = experiment: Antiviral activity against HBV infected in human HepG2.2.15 cells assessed as increase in faster-migrating capsids levels at 0.13 to 1 uM by agarose gel electrophoresis method; type: functional, organism-based; conditions: HepG2 2.2.15; procedure, shortened: as §1
Hepatitis B virus [21] = experiment: Antiviral activity against HBV infected in human HepG2.2.15 cells assessed as reduction in capsid associated DNAs at 0.13 to 1 uM by agarose gel electrophoresis method; type: functional, organism-based; conditions: HepG2 2.2.15; procedure, shortened: as §1
Hepatitis B virus [22] = experiment: Antiviral activity against HBV in AAV8-HBV-transduced Balb/c mouse assessed as reduction in HBV DNA level in plasma at 50 to 150 mg/kg, po BID for 4 weeks; type: functional, organism-based
Procedure, shortened: (§4)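 Male Balb/c mice (6−8 weeks, SPF) given one iv tail-vein injection of recombinant AAV carrying HBV 1.1 genome (10¹¹ viral genome equivalents); after 5 weeks, stably viremic mice dosed orally for 4 weeks. […] Weekly blood sampling; plasma HBV DNA by real-time PCR; Dunnett's test versus vehicle.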

Hepatitis B virus [23] = experiment: Antiviral activity against HBV in AAV8-HBV-transduced Balb/c mouse assessed as reduction in HBV DNA level in plasma at 150 mg/kg, po BID for 4 weeks relative to control; type: functional; procedure, shortened: as §4
Hepatitis B virus [24] = experiment: Antiviral activity against HBV in AAV8-HBV-transduced Balb/c mouse assessed as reduction in HBV DNA level in plasma at 100 mg/kg, po BID for 4 weeks relative to control; type: functional, organism-based; procedure, shortened: as §4

SMILES	CC50 at 192 h [1]	IC50 (Hepatitis B virus [3]; HepG2 2.2.15, 192 h)	IC90 (Hepatitis B virus [3]; HepG2 2.2.15, 192 h)	also measured
COC(=O)c1cc(-c2ccc(F)nc2F)nn(Cc2ccc(Cl)cc2)c1=O	> 100000 nM	–	–	Activity (Hepatitis B virus [2]): inactive
Cc1c(-c2ccc(F)nc2F)nn(Cc2ccc(Cl)cc2)c(=O)c1C	52900 nM	1220 nM	–	–
Cn1cc(-c2ccc(F)nc2F)nc(Cc2ccc(Cl)cc2)c1=O	> 100000 nM	1890 nM	–	–
CC(=O)Nc1ccc(-c2nn(Cc3ccc(C#N)cc3)c(=O)c3ccccc23)c(F)n1	> 100000 nM	–	–	IC90 (Hepatitis B virus [3]; HepG2 2.2.15): inactive; Activity (Hepatitis B virus [2]): inactive
N#Cc1ccc(Cn2nc(-c3ccc(N)nc3F)c3ccccc3c2=O)cc1	> 100000 nM	800 nM	> 10000 nM	–
O=C(O)c1cc(-c2ccc(F)nc2F)nn(Cc2ccc(Cl)cc2)c1=O	> 100000 nM	–	–	Activity (Hepatitis B virus [2]): inactive
CN(C)c1ccc(-c2nn(Cc3ccc(C#N)cc3)c(=O)c3ccccc23)c(F)n1	79200 nM	530 nM	> 10000 nM	–
COCCNc1ccc(-c2nn(Cc3ccc(C#N)cc3)c(=O)c3ccccc23)c(F)n1	> 100000 nM	430 nM	> 10000 nM	–
COC(=O)CCNc1nc(F)c(-c2nn(Cc3ccc(C#N)cc3)c(=O)c3ccccc23)cc1Cl	> 100000 nM	210 nM	1140 nM	–
Cc1cc(-c2ccc(F)nc2F)cn(Cc2ccc(Cl)cc2)c1=O	90800 nM	5450 nM	–	–
COc1cc(-c2ccc(F)nc2F)nn(Cc2ccc(Cl)cc2)c1=O	92200 nM	–	–	Activity (Hepatitis B virus [2]): inactive
O=c1c(CO)cc(-c2ccc(F)nc2F)nn1Cc1ccc(Cl)cc1	> 100000 nM	170 nM	–	–
C=C1[C@H](CO)[C@@H](O)C[C@@H]1n1cnc2c(=O)[nH]c(N)nc21	–	–	–	Activity (Hepatitis B virus [4]): Active; Activity (Hepatitis B virus [5]): inactive
CCOc1ccc(-c2nn(Cc3ccc(C#N)cc3)c(=O)c3ccccc23)c(F)n1	> 100000 nM	2110 nM	> 10000 nM	–
N#Cc1ccc(Cn2nc(-c3cc(Cl)c(NC[C@H](O)CO)nc3F)c3ccccc3c2=O)cc1	> 100000 nM	22 nM	1010 nM	–
CC(C)c1cc(-c2ccc(F)nc2F)nn(Cc2ccc(Cl)cc2)c1=O	56700 nM	11300 nM	–	–

SMILES	CC50 at 192 h [1]	IC50 (Hepatitis B virus [3]; HepG2 2.2.15, 192 h)	IC90 (Hepatitis B virus [3]; HepG2 2.2.15, 192 h)	also measured
N#Cc1ccc(Cn2nc(-c3cc(Cl)c(NCCO)nc3F)c3ccccc3c2=O)cc1	32100 nM	28 nM	230 nM	Tmax (mouse (Mus musculus) [6]): 0.25 h; AUC (mouse (Mus musculus) [7]): 735 ng·h/mL; AUC(0-inf) (mouse (Mus musculus) [8]): 171 ng·h/mL; Vd (mouse (Mus musculus) [9]): 5.44 L/kg
CNc1ccc(-c2nn(Cc3ccc(C#N)cc3)c(=O)c3ccccc23)c(F)n1	> 100000 nM	540 nM	> 10000 nM	–
N#Cc1ccc(Cn2nc(-c3cc(Cl)c(NC[C@@H](O)CO)nc3F)c3ccccc3c2=O)cc1	> 100000 nM	8 nM	240 nM	–
O=c1c(C2CC2)cc(-c2ccc(F)nc2F)nn1Cc1ccc(Cl)cc1	39800 nM	35100 nM	–	–
CN(C)CCNc1nc(F)c(-c2nn(Cc3ccc(C#N)cc3)c(=O)c3ccccc23)cc1Cl	9760 nM	260 nM	870 nM	–
O=c1c2ccccc2c(-c2ccc(F)nc2F)nn1Cc1ccc(Cl)cc1	36700 nM	300 nM	–	–
COCCNc1nc(F)c(-c2nn(Cc3ccc(C#N)cc3)c(=O)c3ccccc23)cc1Cl	> 100000 nM	38 nM	350 nM	Activity (Hepatitis B virus [10]): Dose-dependent effect; Activity (Hepatitis B virus [11]): Dose-dependent effect; half-life (mouse (Mus musculus) [12]): 3.09 h; clearance (mouse (Mus musculus) [13]): 11.1 mL/min/kg; AUC(0-inf) (mouse (Mus musculus) [7]): 3070 ng·h/mL; AUC(0-inf) (mouse (Mus musculus) [8]): 850 ng·h/mL; Vd (mouse (Mus musculus) [9]): 3.09 L/kg
Cc1nc(-c2ccc(F)nc2F)cn(Cc2ccc(Cl)cc2)c1=O	> 100000 nM	–	–	Activity (Hepatitis B virus [2]): inactive
Cc1ccc(-c2nn(Cc3ccc(C#N)cc3)c(=O)c3ccccc23)c(F)n1	> 100000 nM	820 nM	> 10000 nM	–
N#Cc1ccc(Cn2nc(-c3cc(Cl)c(NCCC(=O)O)nc3F)c3ccccc3c2=O)cc1	> 100000 nM	260 nM	4020 nM	–
COC(=O)C1=C(C)NC(c2ncc(F)cc2F)=N[C@H]1c1ccc(F)cc1Cl	–	42 nM	–	Activity (Hepatitis B virus [14]): Active
O=c1c2c(c(-c3ccc(F)nc3F)nn1Cc1ccc(Cl)cc1)CCCC2	31000 nM	1450 nM	–	–
COc1ccccc1/C(Br)=C(/NC(=O)c1ccc([N+](=O)[O-])cc1)C(=O)N1CCCCC1	> 20000 nM	870 nM	–	Activity (Hepatitis B virus [15]): Active
N#Cc1ccc(Cn2nc(-c3ccc(F)nc3F)c3ccccc3c2=O)cc1	> 100000 nM	120 nM	–	Drug uptake [16]: Active; Drug uptake [17]: Not Active; Activity (Hepatitis B virus [10]): Dose-dependent effect; Activity (Hepatitis B virus [11]): Dose-dependent effect
N#Cc1ccc(Cn2nc(-c3cc(Cl)c(NCC(O)CO)nc3F)c3ccccc3c2=O)cc1 (configuration not stated)	> 100000 nM	14 nM	390 nM	concentration at 8 h [18]: 5950 ng/g; Kp at 8 h [19]: 4; Activity (Hepatitis B virus [10]): Dose-dependent effect; Activity (Hepatitis B virus [11]): Dose-dependent effect; Activity (Hepatitis B virus [20]): Active; Activity (Hepatitis B virus [21]): Dose-dependent effect; Activity (Hepatitis B virus [22]): Dose-dependent effect; log(activity) (Hepatitis B virus [23]): 2.67; Activity (Hepatitis B virus [24]): Active; half-life (mouse (Mus musculus) [12]): 2.52 h; clearance (mouse (Mus musculus) [13]): 4.1 mL/min/kg; AUC(0-inf) (mouse (Mus musculus) [7]): 8250 ng·h/mL; AUC(0-inf) (mouse (Mus musculus) [8]): 49800 ng·h/mL; Vd (mouse (Mus musculus) [9]): 0.766 L/kg

Source: ChEMBL document CHEMBL4619801, “Discovery of Phthalazinone Derivatives as Novel Hepatitis B Virus Capsid Inhibitors” (J Med Chem, 2020)
